Assay outcomes (PubChem)
Rows were chosen to be rich in hits. Some 2.3% of all compounds tested hit in one or more screens of this group.
TRPC4 agonist: activators of mouse TRPC4 channel, primary screen, Fluo4 calcium, HEK293 TRPC4beta/mu-opioid cells; B-score at 10 µM; AID 2237, 2010; Short transient receptor potential channel 4 (Mus musculus), Q9QUQ5; Fluo4 calcium fluorescence; stronger effect = higher value; 310,000 compounds, 0.49% hits;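 active = B-score above 5 SD of library B-scores, and initial fluorescence ratio not above library mean plus 5 SD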;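 also: positive B-score marks a calcium rise read as TRPC4 activation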
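system = HEK293 cells stably co-expressing mouse TRPC4beta and mu-opioid receptor | schedule = Fluo4 dye loading 45 min at room temperature, 110 s recording | measure = B-scored integrated calcium fluorescence ratio | signal = Fluo4 calcium-sensitive dye fluorescence, kinetic, 1 Hz baseline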
TRPC6 activator: mouse TRPC6 channel activators, primary screen, cell-based, HEK293, membrane potential dye. 310,000 compounds, 0.13% hits. HEK293-TRPC6 membrane potential dye fluorescence; stronger effect = higher value. B-score at 10 µM. AID 2550, 2010. Short transient receptor potential channel 6 (Mus musculus), Q61143;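 active = B-score of the integrated fluorescence ratio above library mean plus 3 SD, and starting fluorescence ratio within library mean plus 5 SD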;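 also: higher score means more depolarization so channel activation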
Target sequence (Q61143 whole entry, looked up): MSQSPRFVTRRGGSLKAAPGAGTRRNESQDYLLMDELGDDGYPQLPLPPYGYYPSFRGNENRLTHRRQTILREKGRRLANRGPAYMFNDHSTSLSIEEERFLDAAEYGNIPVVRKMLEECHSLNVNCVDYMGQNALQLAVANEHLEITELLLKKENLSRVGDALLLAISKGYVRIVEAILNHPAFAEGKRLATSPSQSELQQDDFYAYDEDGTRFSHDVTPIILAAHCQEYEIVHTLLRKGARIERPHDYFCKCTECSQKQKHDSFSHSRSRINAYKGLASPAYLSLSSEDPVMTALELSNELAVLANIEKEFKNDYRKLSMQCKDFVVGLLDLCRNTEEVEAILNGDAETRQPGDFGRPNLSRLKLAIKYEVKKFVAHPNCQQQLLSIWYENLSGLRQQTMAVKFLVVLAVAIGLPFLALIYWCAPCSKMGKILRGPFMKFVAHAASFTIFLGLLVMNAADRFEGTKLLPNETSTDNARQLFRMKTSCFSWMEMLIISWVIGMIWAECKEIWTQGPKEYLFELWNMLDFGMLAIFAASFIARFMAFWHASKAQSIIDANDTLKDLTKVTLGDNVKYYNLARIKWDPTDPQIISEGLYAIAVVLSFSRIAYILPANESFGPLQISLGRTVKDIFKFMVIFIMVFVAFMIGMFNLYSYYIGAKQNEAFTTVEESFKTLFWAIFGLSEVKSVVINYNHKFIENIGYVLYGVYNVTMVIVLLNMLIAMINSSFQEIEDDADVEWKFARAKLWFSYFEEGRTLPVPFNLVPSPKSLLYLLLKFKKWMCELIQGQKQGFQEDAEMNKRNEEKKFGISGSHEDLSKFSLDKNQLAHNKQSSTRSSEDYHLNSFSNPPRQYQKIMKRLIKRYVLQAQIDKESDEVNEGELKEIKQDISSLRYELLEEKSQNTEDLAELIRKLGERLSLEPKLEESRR
TRPC4 block: inhibitors of mouse TRPC4 channel, primary screen, Fluo4 calcium, HEK293 TRPC4beta/mu-opioid cells; Short transient receptor potential channel 4 (Mus musculus), Q9QUQ5; DAMGO-evoked Fluo4 calcium flux; stronger effect = lower value; B-score at 10 µM; 300,000 compounds, 0.39% hits; AID 2247, 2010;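 active = B-score over 3 SD under the library average, no early fluorescence shift, positive overall ratio signal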
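Test system – stable TRPC4beta/mu-opioid receptor HEK293 cells · Probe or stimulus – DAMGO, a submaximal dose followed by a maximal one · Dosing – one concentration per compound · Signal – Fluo4 calcium fluorescence by kinetic imaging, 5 s 1 Hz baseline · Evaluation – per-well B score of integrated baseline-normalized Fluo4 ratio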
TRPC4 PAM: positive allosteric modulators of TRPC4, primary screen, cell-based, mouse TRPC4beta, HEK293 mu-opioid, Fluo-4 calcium; DAMGO EC20, Fluo-4 Ca2+ flux; stronger effect = higher value; B-score at 10 µM; 310,000 compounds, 0.42% hits; AID 2227, 2009;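 active = B-score of calcium response area above 5 SD of library B-scores, with initial fluorescence ratio within 5 SD of library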;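 also: B-score of integrated fluorescence ratio over time as area under calcium response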
TRPC6 inhibitor: mouse TRPC6 channel inhibitors, primary screen, cell-based, HEK293, membrane potential dye | Short transient receptor potential channel 6 (Mus musculus), Q61143 | ACh-evoked depolarization; stronger effect = lower value | B-score at 10 µM | 310,000 compounds, 1.1% hits;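 active = B-score under library mean minus 3 SD, initial fluorescence not abnormally high, positive integrated signal ratio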;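 also: B-score derived from integrated fluorescence ratio over the kinetic read; more negative B-score means stronger inhibition of depolarization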
TRPC4 sel inh 2: mouse TRPC4 off-target activity of TRPC6 inhibitors, second screen; shares compounds with TRPC6 inhibitor; HEK293 TRPC4/MOR, membrane potential dye fluorescence; channel activated by saturating DAMGO dose; 920 compounds, 42% hits; inhibition, % at 10 µM; AID 2776;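 active = compounds whose fluorescence signal differed from control wells by over 3 SD, either direction, in both duplicate plates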
TRPC4 spec: mouse TRPC4 modulation by TRPC6 hits, confirmation, selectivity assay for TRPC6 inhibitor project, cell-based, HEK293 TRPC4/mu-opioid, membrane potential dye; shares compounds with TRPC6 inhibitor; membrane potential fluorescence; activity change, negative = inhibition, % at 10 µM; 920 compounds, 61% hits; AID 2777, 2010;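 active = rise or fall in signal beyond 3 SD of buffer-only wells in both replicate plates, either sign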;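 also: integrated kinetic ratio of fluorescence range over baseline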
HEK293 MPD ctr 2-1: nonspecific membrane potential effects, parental HEK293, confirmation, counter-screen for TRPC6 inhibitor project, cell-based, second counter screen; shares compounds with TRPC6 inhibitor; parental HEK293 membrane potential dye fluorescence; maximal acetylcholine challenge after compound addition; signal change vs control, % at 10 µM; 920 compounds, 31% hits; AID 2779, 2010;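 active = membrane potential signal moving either way by over 3 SD of the maximum-effect control, in both duplicate plates, meaning non-specific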
HEK293 MPD ctr-1: membrane potential modulation in parental HEK293, confirmation, counter-screen for TRPC6 inhibitor project, cell-based | 920 compounds, 60% hits | parental HEK293 membrane potential dye fluorescence | shares compounds with TRPC6 inhibitor | membrane potential signal change, % at 10 µM | AID 2780, 2010;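 active = membrane potential signal shifting up or down by more than 3 SD of buffer-only wells, on both duplicate plates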
HEK293 MPD ctr-2: parental HEK293 membrane potential modulation, confirmation, counter-screen for TRPC6 modulator project, cell-based; shares compounds with TRPC6 inhibitor; membrane potential dye fluorescence; membrane potential signal change, % at 10 µM; 2,400 compounds, 51% hits; AID 488924, 2010;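 active = membrane potential signal moves up or down beyond 5 SD from buffer-only wells, on both duplicate plates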
HEK293 MPD ctr 2-2: parental HEK293 nonspecific activity of TRPC6 modulators, second screen | 2,400 compounds, 14% hits | membrane potential dye fluorescence; after compound, maximal acetylcholine stimulation | AID 488926 | shares compounds with TRPC6 inhibitor | inhibition, % at 10 µM;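 active = membrane potential signal drops by more than 5 SD from the mean control signal, in both duplicate plates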;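 also: plate controls were acetylcholine ECmax control wells for no effect and buffer only wells for full effect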
TRPC4 ctr mod: TRPC4 modulation by TRPC6 hit compounds, confirmation, selectivity assay for TRPC6 modulator project, cell-based, HEK293 TRPC4/mu-opioid, membrane potential dye, mouse | shares compounds with TRPC6 inhibitor | 2,400 compounds, 69% hits | AID 488927, 2010 | membrane potential fluorescence | percent change from control (negative = decrease, positive = increase), % at 10 µM;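 active = membrane potential signal moved up or down beyond 5 SD of buffer control wells, in both duplicate plates, actives on both sides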;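 also: plate controls were assay buffer wells for no effect and DAMGO maximal-effect wells for full effect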
TRPC4 ctr inh 2: second check of whether TRPC6 modulators also affect mouse TRPC4. 2,400 compounds, 55% hits. inhibition, % at 10 µM. shares compounds with TRPC6 inhibitor. HEK293 TRPC4/mu-opioid, membrane potential dye fluorescence; stimulated with maximal-effect DAMGO;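 active = drop in membrane potential signal beyond 5 SD of the control wells in both duplicate plates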;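 also: TRPC4 counter screen for TRPC6 hits run under conditions tuned for TRPC6 not TRPC4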
TRPC6 block conf: mouse TRPC6 channel inhibitors, confirmation, HEK293 cells, membrane potential dye, duplicate | shares compounds with TRPC6 inhibitor | ACh-evoked depolarization | inhibition, % at 10 µM | 3,300 compounds, 43% hits;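 active = fluorescence ratio falls more than 5 SD below the full-stimulation control mean, in both duplicate runs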;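 also: integrated fluorescence ratio of peak minus minimum over baseline after agonist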
TRPC6 act conf: mouse TRPC6 channel activators, confirmation, HEK293 cells, membrane potential dye, duplicate; 2,800 compounds, 11% hits; HEK293-TRPC6 membrane potential dye fluorescence, FDSS; shares compounds with TRPC6 inhibitor; activation, % at 10 µM; AID 488961, 2010;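 active = ratio signal rise beyond 5 SD above unstimulated control wells' mean, seen in both duplicate runs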;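 also: plate controls were buffer EC0 wells for no effect and acetylcholine ECmax response for full effect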
* = called active by the depositor; i = inactive; x = no result shown.

SMILES	TRPC4 agonist	TRPC6 activator	TRPC4 block	TRPC4 PAM	TRPC6 inhibitor	HEK293 MPD ctr-2	HEK293 MPD ctr 2-2	TRPC4 ctr mod	TRPC4 ctr inh 2	TRPC6 block conf	TRPC6 act conf	others
Cc1ccc(OCCOC(=O)c2sc(=S)n(C)c2C)cc1	i	i	i	i	i	x	x	x	x	x	x
COc1cc2c(cc1O)CC[n+]1cc3c(OC)c(OC)ccc3cc1-2	i	i	i	i	-7.41*	x	x	x	x	i	i	TRPC4 sel inh 2=i;TRPC4 spec=-9.5%*;HEK293 MPD ctr 2-1=-66.5%*;HEK293 MPD ctr-1=i
CCOCC(=O)Nc1cc(C(=O)Nc2ccc(F)cc2)ccc1Cl	i	i	i	i	i	x	x	x	x	x	x
CCN1C(=O)/C(=C\N2CCCCCC2)SC1=S	i	i	i	i	-7.23*	x	x	x	x	i	i	TRPC4 sel inh 2=i;TRPC4 spec=i;HEK293 MPD ctr 2-1=i;HEK293 MPD ctr-1=i
O=C(NC1CCN(Cc2ccccc2)CC1)c1cn(-c2ccccc2)nc1-c1cccnc1	i	i	i	i	-5.6*	91.0%*	i	i	52.0%*	41.0%*	i
COC(=O)c1[nH]c2ccc(Br)cc2c1NC(=O)CN1CCN(C2CCCCC2)CC1	i	i	i	i	-16.8*	x	x	x	x	94.1%*	i	TRPC4 sel inh 2=29.5%*;TRPC4 spec=-24.1%*;HEK293 MPD ctr 2-1=20.0%*;HEK293 MPD ctr-1=-268.5%*
Cc1cc(CSC(=N)N)c(CSC(=N)N)cc1C	130*	i	i	i	-6.81*	-264.5%*	58.5%*	-36.0%*	i	47.0%*	i
COc1ccc(C(=O)NNC2=Nc3cccc4cccc2c34)cc1	i	i	i	i	i	x	x	x	x	x	x
CCOC(=O)c1cn(C2CC2)c2c(F)c(NCCCN(C)C)c(F)cc2c1=O	i	i	i	i	-7.37*	x	x	x	x	67.1%*	i	TRPC4 sel inh 2=i;TRPC4 spec=-23.0%*;HEK293 MPD ctr 2-1=0.0%*;HEK293 MPD ctr-1=-436.5%*
COc1ccc(C(=O)N2CCc3[nH]nc(-c4ccccc4)c3C2)cc1	i	i	i	i	i	x	x	x	x	x	x
CN1CCN(c2nc3c(c(=O)[nH]c(=O)n3C)n2CCCSc2nnnn2-c2ccccc2)CC1	i	i	i	i	-6.53*	-212.0%*	i	-28.5%*	i	i	i
O=S(=O)(/C=C/c1cccc(Br)c1)N1CCOCC1	i	i	i	i	i	x	x	x	x	x	x
CCOC(=O)N1CCC(N2Cc3cccc(C(=O)Nc4ccc(CC)cc4)c3C2=O)CC1	i	i	i	i	-7.42*	x	x	x	x	i	i	TRPC4 sel inh 2=i;TRPC4 spec=i;HEK293 MPD ctr 2-1=i;HEK293 MPD ctr-1=i
CN(C)CCCNc1oc(-c2cccc(Cl)c2)nc1C#N	i	i	i	i	-6.85*	x	x	x	x	i	i	TRPC4 sel inh 2=i;TRPC4 spec=i;HEK293 MPD ctr 2-1=i;HEK293 MPD ctr-1=i
CC(C)[C@H](Nc1nc(-c2ccccc2)nc2c1oc1ccccc12)C(=O)O	i	i	i	i	i	x	x	x	x	x	x
CCCC[n+]1c2ccccc2cc2ccccc21	i	i	-5*	i	-6.28*	-169.5%*	i	-100.5%*	73.5%*	55.5%*	i
Cc1nc2cc(C(F)(F)F)ccc2n1C1CCN(CC(=O)N2CCCC2)CC1	i	i	i	i	i	x	x	x	x	x	x
Cc1cc(N)c(C)c([N+](=O)[O-])c1C	i	i	i	i	i	x	x	x	x	x	x
O=C(CCNC(=O)c1ccc(Br)cc1)Nc1ccccc1N1CCCC1	i	i	i	i	i	x	x	x	x	x	x
C=C(C)Cc1c(C)c(C#N)c2nc3ccccc3n2c1NCCCN(C)C	i	i	i	i	-7.25*	x	x	x	x	i	i	TRPC4 sel inh 2=48.5%*;TRPC4 spec=-16.1%*;HEK293 MPD ctr 2-1=i;HEK293 MPD ctr-1=-353.5%*
O=C(CSc1nnc(CNC(=O)c2ccco2)o1)Nc1cccc(F)c1	i	i	i	i	i	x	x	x	x	x	x
C[C@H]1CN=C(Nc2ccccc2)N1CCC1CCCC1	i	i	i	i	i	x	x	x	x	x	x
CCCCn1c(=NC(=O)c2ccco2)c(C(=O)OCC)cc2c(=O)n3ccccc3nc21	i	i	i	i	-5.79*	i	i	i	i	i	i
CN(C)c1cc[n+](CC(=O)N2c3ccccc3Sc3ccccc32)cc1	i	i	i	i	-5.03*	i	i	-12.0%*	i	44.5%*	i
C[n+]1ccc(/C=C/c2ccc(Br)cc2)cc1	i	i	i	i	-5.2*	-77.5%*	i	i	35.5%*	i	i
Cc1nc2cc(-c3ccc(Cl)cc3)nn2c(NCCN(C)C)c1C	i	i	i	i	-6.05*	-89.0%*	i	-21.0%*	45.5%*	i	i
